Measurements taken from PubChem BioAssay AID504450 (Broad Institute, 2011).
Records with an inconclusive call do not appear. Calls of active or inactive are those of the source.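 The calls were made as follows: active = signal falls, and half-maximal potency stays within ten times the top tested dose in every run; inconclusive = runs disagree, or a flat partial drop, or a poor fit; inactive = inactive every run, flat, wrong way or too weak.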

Test system: not listed separately
Assay: viability loss of control HMLE line – cell-based, HMLE_sh_eGFP, luminescence, powder samples, set 4, counter-screen for breast cancer stem cell project, dose response (AID 504450)
Settings: HMLE_sh_eGFP viability, CellTiter-Glo luminescence, 72 h; at 30 µM (top of the series)
Method in brief: (§1)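 test system = HMLE breast epithelial cells expressing shRNA against eGFP (counterscreen line) | quantity = 2000 cells per well | incubation = ~72 h compound exposure, 37 °C | doses = 100 nL compound added by pin transfer per well | technique = CellTiter-Glo ATP luminescence, reagent diluted 1:3 in PBS, 12 min incubation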

Row | Compound | activity change, negative = viability loss
1 | O=C(NC1=NCCS1)/C(F)=C/c1ccccc1 | 13.9% (inactive)
2 | Cn1ccnc1NC(=O)c1ccc(COc2ccccc2)o1 | -18.4% (inactive)
3 | CC(C)c1ccc(/C=C/C(=O)Nc2ncc[nH]2)cc1 | -18.2% (inactive)
4 | Cc1cccc(C)c1OCC(=O)N/N=C/c1ccc[nH]1 | 8.5% (inactive)
5 | O=C(COc1c(Cl)cc(Cl)cc1Cl)N/N=C/c1ccn[nH]1 | 0.468% (inactive)
6 | O=C(/C=C/c1ccc(C(F)(F)F)cc1)NC1=NCCS1 | 11.7% (inactive)
7 | O=C(N/N=C/c1ccc[nH]1)C1CC1c1ccccc1 (stereo not drawn) | -2.24% (inactive)
8 | COc1ccccc1OCC(=O)N/N=C/c1ccc[nH]1 | 14.8% (inactive)
9 | Cc1csc(NC(=O)c2ccc(CO)o2)n1 | 13.5% (inactive)
10 | O=C(/C=C/c1ccc(Cl)cc1)NC1=NCCS1 | -4.58% (inactive)
11 | O=C(Nc1nccs1)c1ccc(COc2ccccc2)o1 | 5.29% (inactive)
12 | COc1cccc(/C=C/C(=O)NC2=NCCS2)c1 | 1.9% (inactive)
13 | O=S(=O)(/C=C/c1ccccc1)NC1=NCCS1 | 19.6% (inactive)
14 | O=C(c1ccc(COc2ccccc2)o1)N1CCOCC1 | 5.39% (inactive)
15 | C/C(=C\c1ccccc1)C(=O)NC1=NCCS1 | 12% (inactive)
16 | O=C(N/N=C/c1ccn[nH]1)c1cc2ccccc2o1 | 16.4% (inactive)
17 | Cc1ccc(C)c(OCC(=O)N/N=C/c2ccc[nH]2)c1 | -10.1% (inactive)
18 | O=C(COc1ccc(Cl)cc1Cl)N/N=C/c1ccn[nH]1 | 6.79% (inactive)
19 | O=C(NC1=NCCS1)C1CC1c1ccccc1 (stereo not drawn) | 7.45% (inactive)

Test system: HMLE_sh_eGFP viability, CellTiter-Glo luminescence, 72 h
Assay: as above
Settings: not given
Method in brief: as §1

Row | Compound | AC50
20 | CC(C)(C)c1ccc(/C=C/C(=O)NC2=NCCS2)cc1 | 20.6 µM
21 | Cc1csc(NC(=O)c2ccc(COc3ccccc3OC(F)(F)F)o2)n1 | 0.38 µM
22 | O=C(N/N=C/c1ccc[nH]1)C1COc2cc3ccccc3cc2O1 (stereo not drawn) | 18.9 µM
23 | Cc1csc(NC(=O)c2ccc(COc3ccccc3Cl)o2)n1 | 0.163 µM
24 | Cc1csc(NC(=O)c2ccc(COc3ccc(F)cc3)o2)n1 | 28.5 µM
25 | O=C(CSc1cc(Cl)ccc1Cl)N/N=C/c1ccc[nH]1 | 18 µM
26 | O=C(COc1ccc(Cl)cc1Br)N/N=C/c1ccc[nH]1 | 20.9 µM
27 | Cc1csc(NC(=O)c2ccc(COc3ccc(C#N)cc3)o2)n1 | 12.7 µM
28 | O=C(COc1ccc2ccccc2c1Br)N/N=C/c1ccc[nH]1 | 3.03 µM
29 | CC[C@@H](C(=O)O)C1CC[C@H](C)C([C@@H](C)[C@H](O)[C@H](C)C(=O)[C@H](CC)C2O[C@]3(C=C[C@@H](O)[C@]4(CC[C@@](C)(C5CC[C@](O)(CC)[C@H](C)O5)O4)O3)[C@H](C)C[C@@H]2C)O1 (stereo partly drawn) | 0.007 µM
30 | Cc1csc(NC(=O)c2ccc(COc3ccccc3C#N)o2)n1 | 3.69 µM
31 | Cc1csc(NC(=O)c2ccc(COc3ccc(Cl)cc3)o2)n1 | 13 µM
32 | CC(C)c1ccc(/C=C/C(=O)N(C)Cc2ccccc2)cc1 | 9.01 µM
33 | Cc1csc(NC(=O)c2ccc(COc3cccc(F)c3)o2)n1 | 21.5 µM
34 | CC(C)c1ccc(/C=C/C(=O)Nc2nccn2C)cc1 | 5.97 µM
35 | Cc1csc(NC(=O)c2ccc(COc3cccc(Cl)c3)o2)n1 | 6.6 µM
36 | Cc1csc(NC(=O)c2ccc(COc3cccc(OC(F)(F)F)c3)o2)n1 | 4.4 µM

Row | Compound | AC50
37 | Cc1csc(NC(=O)c2ccc(COc3cccc(C(F)(F)F)c3)o2)n1 | 23.5 µM
38 | CC(C)c1ccc(/C=C/C(=O)Nc2ccccn2)cc1 | 14.8 µM
39 | COc1cccc(OCc2ccc(C(=O)Nc3nc(C)cs3)o2)c1 | 1.59 µM
40 | Cc1csc(NC(=O)c2ccc(COc3ccccc3C(F)(F)F)o2)n1 | 0.057 µM
41 | CC(C)c1ccc(/C=C/C(=O)Nc2nccs2)cc1 | 7.26 µM
42 | COc1ccccc1OCc1ccc(C(=O)Nc2nc(C)cs2)o1 | 8.54 µM
43 | O=C(Nc1nc2cccc(Cl)c2s1)c1ccc(COc2ccccc2)o1 | 9.36 µM
44 | CC(C)(C)c1ccc(C2CC2C(=O)N/N=C/c2ccc[nH]2)cc1 (stereo not drawn) | 2.14 µM
45 | O=C(/C=C/c1cccc(Cl)c1)NC1=NCCS1 | 21.5 µM
46 | CC(C)c1ccc(/C=C/C(=O)Nc2nncs2)cc1 | 9.97 µM
47 | CC(C)c1ccc(/C=C/C(=O)NCc2ccccc2)cc1 | 13.2 µM
48 | Cc1csc(NC(=O)c2ccc(COc3ccc(OC(F)(F)F)cc3)o2)n1 | 13.2 µM
49 | Cc1csc(NC(=O)c2ccc(COc3ccc(C(F)(F)F)cc3)o2)n1 | 2.92 µM
50 | Cc1csc(NC(=O)c2ccc(COc3cccc(C#N)c3)o2)n1 | 15.4 µM
51 | Cc1csc(NC(=O)c2ccc(COc3ccccc3F)o2)n1 | 0.151 µM
52 | O=C(COc1ccc2c(c1)OCO2)N/N=C/c1ccc[nH]1 | 20.9 µM
53 | O=C(Nc1ccccn1)c1ccc(COc2ccccc2)o1 | 29.7 µM
